{"source": "paper PMC10194142", "about": "(Virus Research, 2023)", "key": {"ZIKV NS2B-NS3 protease [1]": {"biological_target": "T1, ZIKV NS2B-NS3 protease (Zika virus, UniProt Q32ZE1)", "T1 sequence (Q32ZE1 with tags, fused parts or gaps DEL1468-1489/Y1490G/V1491G/Y1492G/V1493G/K1494S/T1495G/K1497G/R1498G)": "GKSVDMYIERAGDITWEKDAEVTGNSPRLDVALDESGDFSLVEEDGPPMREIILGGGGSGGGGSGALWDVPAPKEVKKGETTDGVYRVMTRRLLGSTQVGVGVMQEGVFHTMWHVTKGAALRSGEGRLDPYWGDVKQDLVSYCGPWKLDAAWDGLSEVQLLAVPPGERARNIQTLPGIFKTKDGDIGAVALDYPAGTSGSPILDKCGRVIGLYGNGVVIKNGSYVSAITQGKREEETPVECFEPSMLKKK", "experiment": "ZIKV NS2B-NS3 enzyme-based fluorescence peptide cleavage assay", "format": "biochemical", "conditions": "for protease activity inhibition efficacy in screening: inhibitor concentration of 50 μM, 5 μM protease, 10 μM substrate", "procedure,_shortened": "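His-tagged NS2B-NS3 protease was expressed in E. coli BL21(DE3) and purified by metal-affinity chromatography. Test compound at 6.25–100 μM was incubated with 5 μM protease in cleavage buffer for 30 min at 37 °C, then with 10 μM Boc-KKR-AMC for 1 h. AMC fluorescence was read at ex 355 / em 455 nm. Activity is expressed as % of the protease-alone control.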"}, "ZIKV NS2B-NS3 protease [2]": {"biological_target": "T1, ZIKV NS2B-NS3 protease", "experiment": "Kinetic analysis of inhibition mechanism", "format": "biochemical", "conditions": "for inhibition mechanism: 75 μM compound, 5 μM protease, Boc-KKR-AMC 0 to 20 μM; for Kcat / Vmax value: protease with 75 μM compound; for Kcat: untreated protease 0.0142; for Vmax value: untreated protease 0.071", "procedure,_shortened": "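Purified His-tagged NS2B-NS3 protease was expressed in E. coli BL21(DE3). 5 μM protease was preincubated with 75 μM test compound in cleavage buffer for 30 min at 37 °C. Boc-KKR-AMC at 0–20 μM was then added for 1 h at 37 °C. Released AMC was read at ex 355 / em 455 nm against an AMC standard curve. Mechanism was assigned from Lineweaver-Burk plots.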"}, "[3]": {"experiment": "Cell viability by ATPlite", "format": "cell-based", "conditions": "human, Huh-7 cells"}, "ZIKV (MR-766)": {"system": "ZIKV (MR-766)", "experiment": "ZIKV RNA replication in infected Huh-7 cells by RT-qPCR", "format": "cell-based, Zika virus", "conditions": "for inhibition of ZIKV replication (ZIKV RNA level): 0.2, 0.69, 2, 6 μM for 72 h, Huh-7, MOI 0.1; for EC50: Zika virus, Huh-7, 72 h; for Selectivity index (SI = CC50/EC50): Huh-7 cells"}, "ZIKV [4]": {"system": "ZIKV", "experiment": "ZIKV-infected ICR suckling mouse model", "format": "in vivo", "procedure,_shortened": "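Six-day-old ICR suckling mice (n = 6 per group) were injected intracerebrally with 10^4 pfu ZIKV. Mock mice received 60 °C heat-inactivated virus. Saline or test compound (1 or 10 mg/kg, i.c.) was given at days 1, 3 and 5 post-infection. At day 6, 0.1 g brain was lysed in RIPA for NS2B western blot. The remaining brain had H&E and IHC (NS1, Ly6C), with infiltration quantified. Data are mean ± SD.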"}, "ZIKV [5]": {"system": "ZIKV", "conditions": "plaque reduction assay; ref Chan et al., 2017; cited from earlier work"}, "ZIKV [6]": {"system": "ZIKV", "conditions": "primary placental cells, dose range of 0.2 to 1 μM; ref Tabata et al., 2016; cited from earlier work"}}, "data": [{"compound": "CC(=O)Oc1ccc(C=C2C(=O)N(c3ccccc3)C(=S)N(c3ccccc3)C2=O)cc1", "note": "[Compound 1, 4-((4,6-dioxo-1,3-diphenyl-2-thioxotetrahydropyrimidin-5(2H)-ylidene)methyl)phenyl acetate]", "values": [{"measurement": "IC50", "setting": "ZIKV NS2B-NS3 protease [1]", "result": 63.4, "unit": "µM"}]}, {"compound": "COc1cc(C=C2C(=O)N(c3ccccc3)C(=S)N(c3ccccc3)C2=O)cc(Br)c1OCc1cccc2ccccc12", "note": "[Compound 2, 5-(3‑bromo-5‑methoxy-4-(naphthalen-1-ylmethoxy)benzylidene)−1,3-diphenyl-2-thioxodihydropyrimidine-4,6(1H,5H)-dione]", "values": [{"measurement": "IC50", "setting": "ZIKV NS2B-NS3 protease [1]", "result": 72.5, "unit": "µM"}]}, {"compound": "COc1cc(C=C2C(=O)N(c3ccccc3)C(=S)N(c3ccccc3)C2=O)cc(I)c1OCc1ccccc1Cl", "note": "[Compound 3, 5-(4-((2-chlorobenzyl)oxy)−3-iodo-5-methoxybenzylidene)−1,3-diphenyl-2-thioxodihydropyrimidine-4,6(1H,5H)-dione]", "values": [{"measurement": "IC50", "setting": "ZIKV NS2B-NS3 protease [1]", "result": 14, "unit": "µM"}, {"measurement": "protease activity inhibition efficacy in screening", "setting": "ZIKV NS2B-NS3 protease [1]", "result": "better protease activity inhibition efficacy than others"}, {"measurement": "inhibition mechanism", "setting": "ZIKV NS2B-NS3 protease [2]", "result": "non-competitive"}, {"measurement": "Kcat", "setting": "ZIKV NS2B-NS3 protease [2]", "result": 0.008, "unit": "min⁻¹"}, {"measurement": "Vmax value", "setting": "ZIKV NS2B-NS3 protease [2]", "result": 0.040, "unit": "µmol/min"}, {"measurement": "CC50 at 48 h", "setting": "[3]", "result": "> 200", "unit": "µM"}, {"measurement": "inhibition of ZIKV replication (ZIKV RNA level)", "setting": "ZIKV (MR-766)", "result": "could significantly inhibit ZIKV replication"}, {"measurement": "EC50", "setting": "ZIKV (MR-766)", "result": 2150, "unit": "nM"}]}, {"compound": "O=C1C(=Cc2cc(I)c(O)c(I)c2)C(=O)N(c2ccccc2)C(=S)N1c1ccccc1", "note": "[Compound 4, 5-(4‑hydroxy-3,5-diiodobenzylidene)−1,3-diphenyl-2-thioxodihydropyrimidine-4,6(1H,5H)-dione]", "values": [{"measurement": "IC50", "setting": "ZIKV NS2B-NS3 protease [1]", "result": "> 100", "unit": "µM"}]}, {"compound": "CCc1ccc(S(=O)(=O)/N=C2\\C=C(NS(=O)(=O)c3ccccc3)C(=O)c3ccccc32)cc1", "note": "[Compound 5, (E)−4-ethyl-N-(4-oxo-3-(phenylsulfonamido)naphthalen-1(4H)-ylidene)benzene sulfonamide]", "values": [{"measurement": "IC50", "setting": "ZIKV NS2B-NS3 protease [1]", "result": "> 100", "unit": "µM"}]}, {"compound": "Cc1cc(C)c(S(=O)(=O)/N=C2\\C=C(NS(=O)(=O)c3ccccc3)C(=O)c3ccccc32)cc1C", "note": "[Compound 6, (E)−2,4,5-trimethyl-N-(4-oxo-3-(phenylsulfonamido)naphthalen-1(4H)-ylidene)benzenesulfonamide]", "values": [{"measurement": "IC50", "setting": "ZIKV NS2B-NS3 protease [1]", "result": "> 100", "unit": "µM"}]}, {"compound": "Cc1ccc(S(=O)(=O)/N=C2\\C=C(NS(=O)(=O)c3ccccc3)C(=O)c3ccccc32)cc1", "note": "[Compound 7, (E)−4-methyl-N-(4-oxo-3-(phenylsulfonamido)naphthalen-1(4H)-ylidene)benzenesulfonamide]", "values": [{"measurement": "IC50", "setting": "ZIKV NS2B-NS3 protease [1]", "result": "> 100", "unit": "µM"}]}, {"compound": "COc1cc(C=C2C(=O)N(c3ccc(C)cc3)C(=S)N(c3ccc(C)cc3)C2=O)cc(Br)c1O", "note": "[Compound 8, 5-(3‑bromo-4‑hydroxy-5-methoxybenzylidene)−2-thioxo-1,3-di-p-tolyldihydropyrimidine-4,6(1H,5H)-dione]", "values": [{"measurement": "IC50", "setting": "ZIKV NS2B-NS3 protease [1]", "result": 6.85, "unit": "µM"}, {"measurement": "protease activity inhibition efficacy in screening", "setting": "ZIKV NS2B-NS3 protease [1]", "result": "better protease activity inhibition efficacy than others"}, {"measurement": "inhibition mechanism", "setting": "ZIKV NS2B-NS3 protease [2]", "result": "non-competitive"}, {"measurement": "Kcat", "setting": "ZIKV NS2B-NS3 protease [2]", "result": 0.009, "unit": "min⁻¹"}, {"measurement": "Vmax value", "setting": "ZIKV NS2B-NS3 protease [2]", "result": 0.045, "unit": "µmol/min"}, {"measurement": "CC50 at 48 h", "setting": "[3]", "result": "> 200", "unit": "µM"}, {"measurement": "inhibition of ZIKV replication (ZIKV RNA level)", "setting": "ZIKV (MR-766)", "result": "could significantly inhibit ZIKV replication"}, {"measurement": "EC50", "setting": "ZIKV (MR-766)", "result": 520, "unit": "nM"}, {"measurement": "survival (protection from lethal ZIKV infection)", "setting": "ZIKV [4]; 1 mg/kg or 10 mg/kg on days 1, 3, 5, observed 6 days, vs saline", "result": "protected all ZIKV-infected suckling mice from lethal ZIKV infection"}, {"measurement": "clinical score (sickness)", "setting": "ZIKV [4]; 1 mg/kg or 10 mg/kg on days 1, 3, 5, vs saline", "result": "a delay in the sickness induced by ZIKV infection"}, {"measurement": "Ly6C+ monocyte infiltration in brain tissue", "setting": "ZIKV [4]; 6 dpi, vs saline-treated group", "result": "significantly less accumulated"}, {"measurement": "ZIKV NS1 level in brain tissue (IHC)", "setting": "ZIKV [4]; 6 dpi, vs saline-treated group", "result": "significantly decreased"}, {"measurement": "ZIKV NS2B protein level in brain tissue (western blot)", "setting": "ZIKV [4]; 6 dpi, vs saline-treated group", "result": "significantly decreased"}]}, {"compound": "Cc1ccc(NC(=O)COc2ccc(C=C3C(=O)N(c4ccccc4)C(=S)N(c4ccccc4)C3=O)cc2)cc1C", "note": "[Compound 9, N-(3,4-dimethylphenyl)−2-(4-((4,6-dioxo-1,3-diphenyl-2-thioxotetrahydropyrimidin-5(2H)-ylidene)methyl)phenoxy)acetamide]", "values": [{"measurement": "IC50", "setting": "ZIKV NS2B-NS3 protease [1]", "result": 14.2, "unit": "µM"}, {"measurement": "protease activity inhibition efficacy in screening", "setting": "ZIKV NS2B-NS3 protease [1]", "result": "better protease activity inhibition efficacy than others"}, {"measurement": "inhibition mechanism", "setting": "ZIKV NS2B-NS3 protease [2]", "result": "non-competitive"}, {"measurement": "Kcat", "setting": "ZIKV NS2B-NS3 protease [2]", "result": 0.0086, "unit": "min⁻¹"}, {"measurement": "Vmax value", "setting": "ZIKV NS2B-NS3 protease [2]", "result": 0.043, "unit": "µmol/min"}, {"measurement": "CC50 at 48 h", "setting": "[3]", "result": 61.5, "unit": "µM"}, {"measurement": "inhibition of ZIKV replication (ZIKV RNA level)", "setting": "ZIKV (MR-766)", "result": "could significantly inhibit ZIKV replication"}, {"measurement": "Selectivity index (SI = CC50/EC50)", "setting": "ZIKV (MR-766)", "result": 17.46}, {"measurement": "EC50", "setting": "ZIKV (MR-766)", "result": 3520, "unit": "nM"}]}, {"compound": "CC(C)c1ccc(S(=O)(=O)/N=C2/C=C(NS(=O)(=O)c3ccccc3)C(=O)c3ccccc32)cc1", "note": "[Compound 10, (Z)−4-isopropyl-N-(4-oxo-3-(phenylsulfonamido)naphthalen-1(4H)-ylidene)benzenesulfonamide]", "values": [{"measurement": "IC50", "setting": "ZIKV NS2B-NS3 protease [1]", "result": "> 100", "unit": "µM"}]}, {"compound": "Cc1ccc(S(=O)(=O)/N=C2\\C=C(NS(=O)(=O)c3ccccc3)C(=O)c3ccccc32)c(C)c1", "note": "[Compound 11, (E)−2,4-dimethyl-N-(4-oxo-3-(phenylsulfonamido)naphthalen-1(4H)-ylidene)benzenesulfonamide]", "values": [{"measurement": "IC50", "setting": "ZIKV NS2B-NS3 protease [1]", "result": "> 100", "unit": "µM"}]}, {"compound": "Oc1cccc(-c2c3nc(c(-c4cccc(O)c4)c4ccc([nH]4)c(-c4cccc(O)c4)c4nc(c(-c5cccc(O)c5)c5ccc2[nH]5)CC4)C=C3)c1", "note": "[Temoporfin, reference compound]", "values": [{"measurement": "IC50", "setting": "ZIKV NS2B-NS3 protease [1]", "result": 18.8, "unit": "µM"}, {"measurement": "CC50 at 48 h", "setting": "[3]", "result": 61.1, "unit": "µM"}, {"measurement": "Selectivity index (SI = CC50/EC50)", "setting": "ZIKV (MR-766)", "result": 30.53}, {"measurement": "EC50", "setting": "ZIKV (MR-766)", "result": 2000, "unit": "nM"}]}, {"compound": "CC(C)C[C@H]1C(=O)N2CCC[C@H]2[C@]2(O)O[C@](NC(=O)[C@@H]3C=C4c5cccc6[nH]c(Br)c(c56)C[C@H]4N(C)C3)(C(C)C)C(=O)N12", "note": "[bromocriptine]", "values": [{"measurement": "ZIKV-mediated plaque reduction", "setting": "ZIKV [5]", "result": "~100", "unit": "%"}]}, {"compound": "duramycin", "values": [{"measurement": "block of ZIKV infection", "setting": "ZIKV [6]", "result": "> 80", "unit": "%"}]}]}
